According to PubChem BioAssay AID492951 (Molecular Libraries Program, Specialized Chemistry Center, …, 2010):
The source made the active and inactive calls.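 How the source made its calls: active means inhibition above 10%; inactive means the rest.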

biological target: Hexokinase-4 (Homo sapiens) (UniProt P35557); experiment: hGlck enzyme activity off-target inhibitors – biochemical, recombinant hGlck, counter-screen for TbHK1 inhibitor project (AID 492951); settings: G6PDH-coupled NADH absorbance 340 nm, at 10 µM; active compounds read high
Procedure, shortened: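 Test system: purified recombinant human glucokinase (HK4) with G6PDH coupling enzyme / Reagent: 20 mM glucose as reaction starter, plus 1 mM ATP / Timing: 10 min room-temperature compound-enzyme preincubation before glucose addition / Measured by: A340 of NADH / Repeats: three replicates per compound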

Chain of Hexokinase-4 (Homo sapiens) (P35557 whole entry, looked up): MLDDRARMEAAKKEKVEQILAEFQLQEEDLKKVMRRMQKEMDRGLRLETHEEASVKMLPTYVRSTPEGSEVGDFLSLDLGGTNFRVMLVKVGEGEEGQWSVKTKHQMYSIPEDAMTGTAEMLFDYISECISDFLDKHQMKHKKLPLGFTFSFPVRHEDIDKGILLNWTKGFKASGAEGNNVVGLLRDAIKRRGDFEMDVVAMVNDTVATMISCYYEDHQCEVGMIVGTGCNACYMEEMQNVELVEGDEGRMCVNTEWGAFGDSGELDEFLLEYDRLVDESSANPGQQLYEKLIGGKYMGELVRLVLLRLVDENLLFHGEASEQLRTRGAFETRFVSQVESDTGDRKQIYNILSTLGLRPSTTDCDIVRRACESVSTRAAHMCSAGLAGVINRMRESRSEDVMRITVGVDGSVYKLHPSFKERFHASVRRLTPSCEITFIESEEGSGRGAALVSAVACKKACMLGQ

SMILES	inhibition	outcome
CN(C)c1ccc(NC(=O)Cn2sc3ccccc3c2=O)cc1	14.1% (active)	
COc1ccc(C(=O)Nc2cc(F)cc(F)c2O)cc1		inactive
COc1ccc(NC(=O)Nc2ccccc2C(=O)O)cc1	5.1% (inactive)	
O=c1c2ccccc2sn1-c1cccc(F)c1	28.2% (active)	
O=c1c2ccccc2sn1-c1ccc(Cl)cc1	35.6% (active)	
O=c1c2ccc([N+](=O)[O-])cc2sn1-c1ccccc1	1.5% (inactive)	
CC(C)c1cccc(C(=O)Nc2cc(Cl)ccc2C(=O)O)c1		inactive
O=C(Cn1sc2ccccc2c1=O)Nc1cccc(Br)c1	22.2% (active)	
CCCCCCC(=O)Nc1cc(Cl)ccc1C(=O)O		inactive
Cc1ccc(-n2sc3cc(F)ccc3c2=O)c(C)c1	55.6% (active)	
O=C(Nc1cc(Cl)ccc1C(=O)O)c1ccc(C(F)(F)F)cc1		inactive
COc1ccc(NC(=O)c2ccccc2SCc2ccccc2)cc1	41.2% (active)	
COc1ccc(C(=O)Nc2cc(Br)ccc2C(=O)O)cc1		inactive
O=C(Cn1sc2ccccc2c1=O)Nc1cccc(F)c1	14.3% (active)	
COc1ccc(C(=O)Nc2cc(Cl)ccc2C(=O)O)cc1OC	20.1% (active)	
N#Cc1ccc2sn(-c3ccccc3)c(=O)c2c1	4.3% (inactive)	
O=C(Cn1sc2ccccc2c1=O)Nc1ccc(F)cc1	1.7% (inactive)	
CC(C)Cc1ccc(C(=O)Nc2cc(Cl)ccc2C(=O)O)cc1	19.5% (active)	
COc1ccc(C(=O)NCC(=O)O)cc1	20.5% (active)	

SMILES	inhibition	outcome
Cc1cc(C(C#N)c2ccc(Cl)cc2)c(Cl)cc1NC(=O)c1cc(I)cc(I)c1O (stereo not drawn)	24.3% (active)	
O=c1cc(-c2ccccc2)sn1-c1ccccc1		inactive
C=C(C)c1ccc(C(=O)Nc2cc(Cl)ccc2C(=O)O)cc1	25.9% (active)	
CCCc1ccc(C(=O)Nc2cc(Cl)ccc2C(=O)O)cc1	16.8% (active)	
O=C(Nc1cc(Cl)ccc1C(=O)O)c1ccc(C2CCCC2)cc1	21.1% (active)	
CC(=O)Nc1ccc2sn(-c3ccccc3)c(=O)c2c1	51.9% (active)	
O=C(Nc1cc(Cl)ccc1C(=O)O)c1ccc(Cc2ccccc2)cc1		inactive
CC(=O)Nc1ccc2c(=O)n(-c3ccccc3)sc2c1		inactive
COc1ccc(C(=O)NC(CC(=O)O)c2cccc(Cl)c2)cc1 (stereo not drawn)		inactive
O=c1c2cc(Br)ccc2sn1-c1ccccc1	38.4% (active)	
O=C(Nc1cc(Cl)ccc1C(=O)O)c1ccsc1		inactive
O=c1c2ccc(F)cc2sn1Cc1ccccc1	56.1% (active)	
CCc1ccc(C(=O)Nc2cc(Cl)ccc2C(=O)OC)cc1	14.5% (active)	
O=C(O)c1ccc(Cl)cc1NC(=O)C1CCOCC1		inactive
COc1ccc(C(=O)Nc2ccccc2-c2nn[nH]n2)cc1		inactive
O=C(Cn1sc2ccccc2c1=O)N1CCOCC1		inactive
COC(=O)c1ccc(Cl)cc1NC(=O)c1ccc(Cl)cc1		inactive
CN(Cc1ccccc1)C(=O)Cn1sc2ccccc2c1=O	30.6% (active)	
N#Cc1ccc2c(=O)n(-c3ccccc3)sc2c1	54% (active)	
